Measurements gathered from unrelated publications.
PIK3CG: Phosphatidylinositol 4,5-bisphosphate 3-kinase catalytic subunit gamma isoform (PIK3CG, Homo sapiens, UniProt P48736)
ADRA2B: Alpha-2B adrenergic receptor (ADRA2B, Homo sapiens, UniProt P18089)

SMILES | target | test | endpoint | value
COc1ccc(-c2cc(=O)c3cccc(Nc4ncc5cc(C(=O)N(C)C)n(C6CCCC6)c5n4)c3o2)cc1 | PIK3CG | enzyme activity, inhibitor, radiometric | IC50 | > 10000 nM
CC(C)c1cccc(C(C)C)c1N=C1C(=O)Nc2ccccc21 | PIK3CG | enzyme activity, inhibitor, ADP detection | IC50 | 12.6 nM
Cn1ccc(-c2ccc(-c3cc(C(=O)O)cc4cc(-c5ccc(C(F)(F)F)cc5)ccc34)cc2)n1 | Sigma intracellular receptor 2 (TMEM97, Homo sapiens, UniProt Q5BJF2) | cell-free assay, radioligand | Ki | 1900 nM
CC(C)C[C@H](NC(=O)[C@H](CC(C)C)NC(=O)[C@H](Cc1c[nH]c2ccccc12)NC(=O)[C@H](CCC(N)=O)NC(=O)[C@@H](NC(=O)[C@H](Cc1ccccc1)NC(=O)[C@H](CC(=O)O)NC(=O)[C@H](CCC(N)=O)NC(=O)[C@H](C)NC(=O)[C@H](C)NC(=O)[C@H](CCCNC(=N)N)NC(=O)[C@H](CCC(=O)O)NC(=O)[C@H](CC(=O)O)NC(=O)[C@H](CC(C)C)NC(=O)[C@H](Cc1ccc(O)cc1)NC(=O)[C@H](CCCCN)NC(=O)[C@H](CO)NC(=O)[C@H](Cc1ccc(O)cc1)NC(=O)[C@H](CC(=O)O)NC(=O)[C@H](CO)NC(=O)[C@@H](NC(=O)[C@H](Cc1ccccc1)NC(=O)[C@@H](NC(=O)CNC(=O)[C@H](CCC(N)=O)NC(=O)C(C)(C)NC(=O)[C@@H](N)Cc1c[nH]cn1)[C@@H](C)O)[C@@H](C)O)C(C)C)C(=O)N[C@@H](CC(=O)O)C(=O)NCC(=O)NCC(=O)N1CCC[C@H]1C(=O)N[C@@H](CO)C(=O)N[C@@H](CC(C)C)C(=O)N[C@@H](CCCNC(=N)N)C(=O)N[C@@H](Cc1c[nH]cn1)C(=O)N[C@@H](Cc1ccc(O)cc1)C(=O)N[C@@H](CC(C)C)C(=O)N[C@@H](CC(N)=O)C(=O)N[C@@H](CC(C)C)C(=O)N[C@H](C(=O)N[C@H](C(=O)N[C@@H](CCCNC(=N)N)C(=O)N[C@@H](CCC(N)=O)C(=O)N[C@@H](CCCNC(=N)N)C(=O)N[C@@H](Cc1ccc(O)cc1)C(N)=O)[C@@H](C)O)C(C)C | Glucagon receptor (GCGR, Homo sapiens, UniProt P47871) | reporter gene, agonist, luciferase | EC50 | 0.12 nM
NC(=O)C1CN(C(=O)CCl)c2ccccc2O1 (centres unmarked) | Creatine kinase U-type, mitochondrial (CKMT1A, Homo sapiens, UniProt P12532) | binding, MST | Kd | 13000 nM
COc1cc(N=C2C(=O)N(Cc3ccccc3)c3ccccc32)cc(OC)c1 | PIK3CG | enzyme activity, inhibitor, ADP detection | IC50 | 1.94 nM
Cc1cc(Oc2ncccc2CN2CCN(c3ccccc3Br)CC2)ccc1-c1c(C)c(=O)[nH]c(=O)n1C | ADRA2B | ligand displacement, radioligand | Ki | 49.6 nM
Cc1cccc(N=C2C(=O)N(Cc3ccccc3)c3ccccc32)c1 | PIK3CG | enzyme activity, inhibitor, ADP detection | IC50 | 0.45 nM
Cc1cc(Oc2ncccc2CN2CCN(c3ccccc3C)CC2)ccc1-c1c(C)c(=O)[nH]c(=O)n1C | ADRA2B | ligand displacement, radioligand | Ki | 28.4 nM
CC(C)c1cccc(C(C)C)c1N=C1C(=O)N(Cc2ccc(Br)cc2)c2ccccc21 | PIK3CG | enzyme activity, inhibitor, ADP detection | IC50 | 4.06 nM
Cc1cc(Oc2ncccc2CN2CCN(c3ccccc3O)CC2)ccc1-c1c(C)c(=O)[nH]c(=O)n1C | ADRA2B | ligand displacement, radioligand | Ki | 97.5 nM
COc1cc(-c2noc(C3CNc4cnn(C)c4C3)n2)cc(Cl)c1OC (centres unmarked) | FBXW7 (Homo sapiens, UniProt Q969H0) | binding, SPR | Kd | > 87000 nM
Cc1cc(Oc2ncccc2CN2CCN(c3ccc(Br)cc3)CC2)ccc1-c1c(C)c(=O)[nH]c(=O)n1C | ADRA2B | ligand displacement, radioligand | Ki | 125 nM
N#Cc1ccc2c(CN3CCOCC3)cc(-c3ccc([C@@H]4CCC(=O)N4)cc3)nc2c1 | Advanced glycosylation end product-specific receptor (AGER, Homo sapiens, UniProt Q15109) | binding, fluorescence | Kd | 1 nM
